We go through 13 compounds from PMC11325413 (ACS Omega, 2024).

As a reminder, the IC50 is the concentration needed to halve the response being measured.

One series relates to A-549. Description: Cytotoxicity assay, lung cancer cell line. In kind it is cell-based. The following applies: Homo sapiens, A549, read-out: cytotoxic activity IC50 ± SEM, A-549. The method in brief:
(§1)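 Cytotoxicity of test compound was measured by MTT assay in a panel of four human cancer cell lines, with IC50 derived from the viability read-out.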

For another series, the system named is MCF-7. The experiment in a line: Cytotoxicity assay, breast cancer cell line. It counts as cell-based. Particulars: Homo sapiens, MCF7, read-out: cytotoxic activity IC50 ± SEM, MCF-7. In outline:
as §1

The next series relates to Panc-1. Description: Cytotoxicity assay, pancreatic cancer cell line. In kind it is cell-based. Particulars: Homo sapiens, PANC-1, read-out: cytotoxic activity IC50 ± SEM, Panc-1. The method in brief:
as §1

The subject of a further series is HT-29. Description: Cytotoxicity assay, colon cancer cell line. It counts as cell-based. Particulars: Homo sapiens, HT-29, read-out: cytotoxic activity IC50 ± SEM, HT-29. In outline:
as §1

In series [1] the test system is four human cancer cell lines (A-549, MCF-7, Panc-1, HT-29). The experiment in a line: Cytotoxicity assay, average over the four cancer cell lines. In kind it is cell-based. Particulars: read-out: cytotoxic activity average IC50 (GI50).
The next series has as its target EGFR (Homo sapiens, UniProt P00533). The experiment in a line: EGFR-TK inhibitory assay. In kind it is biochemical.
A further series has as its target VEGFR-2 (Homo sapiens, UniProt P35968). The experiment in a line: VEGFR-2 inhibitory kinase assay. In kind it is biochemical.
Another series deals with p53. The experiment in a line: Apoptosis marker immunoassay in A-549: p53. It counts as cell-based, human. Particulars: A-549 cells. In outline:
(§2)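 Sandwich immunoassay quantifying pro-apoptotic (p53, BAX, caspase 3, caspase 6) and antiapoptotic (BCL-2, CK-18) proteins in human lung A-549 cells treated with test compound. Levels are expressed as fold change relative to untreated control cells, as mean ± SD of three independent experiments.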

Another series concerns BAX. Description: Apoptosis marker immunoassay in A-549: BAX. The following applies: A-549 cells. In kind it is cell-based, human. The method in brief: as §2
In another series the test system is caspase 3. Description: Apoptosis marker immunoassay in A-549: caspase 3. The following applies: A-549 cells. In kind it is cell-based, human. The method in brief:
as §2

The next series deals with caspase 6. The experiment in a line: Apoptosis marker immunoassay in A-549: caspase 6. It counts as cell-based, human. Particulars: A-549 cells. The method in brief:
as §2

A further series deals with CK-18. The experiment in a line: Apoptosis marker immunoassay in A-549: CK-18. It counts as cell-based, human. The following applies: A-549 cells. The method in brief: as §2
Another series has as its system MCF-10A cells. The experiment in a line: Cell viability assay. It counts as cell-based, human. Particulars: 50 μM doses. The method in brief: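 Normal human mammary gland epithelial MCF-10A cells were incubated with test compound for 4 days, and viability was read by MTT assay.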

EGFR, sequence (P00533 669-1210): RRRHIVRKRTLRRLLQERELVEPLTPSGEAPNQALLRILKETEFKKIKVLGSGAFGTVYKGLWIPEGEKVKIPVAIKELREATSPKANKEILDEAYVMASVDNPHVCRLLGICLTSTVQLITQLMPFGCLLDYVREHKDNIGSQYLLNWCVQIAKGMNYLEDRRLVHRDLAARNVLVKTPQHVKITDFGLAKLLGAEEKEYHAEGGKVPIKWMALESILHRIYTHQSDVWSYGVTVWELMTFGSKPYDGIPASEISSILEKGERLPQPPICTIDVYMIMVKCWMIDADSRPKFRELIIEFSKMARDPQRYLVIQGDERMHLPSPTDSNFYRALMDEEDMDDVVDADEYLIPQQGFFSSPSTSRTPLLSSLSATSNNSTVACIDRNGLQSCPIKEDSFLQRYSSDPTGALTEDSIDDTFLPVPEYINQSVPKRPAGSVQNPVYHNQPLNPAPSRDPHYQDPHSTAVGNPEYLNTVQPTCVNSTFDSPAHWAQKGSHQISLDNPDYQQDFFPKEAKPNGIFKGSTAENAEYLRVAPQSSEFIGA
VEGFR-2, sequence (P35968 20-1356): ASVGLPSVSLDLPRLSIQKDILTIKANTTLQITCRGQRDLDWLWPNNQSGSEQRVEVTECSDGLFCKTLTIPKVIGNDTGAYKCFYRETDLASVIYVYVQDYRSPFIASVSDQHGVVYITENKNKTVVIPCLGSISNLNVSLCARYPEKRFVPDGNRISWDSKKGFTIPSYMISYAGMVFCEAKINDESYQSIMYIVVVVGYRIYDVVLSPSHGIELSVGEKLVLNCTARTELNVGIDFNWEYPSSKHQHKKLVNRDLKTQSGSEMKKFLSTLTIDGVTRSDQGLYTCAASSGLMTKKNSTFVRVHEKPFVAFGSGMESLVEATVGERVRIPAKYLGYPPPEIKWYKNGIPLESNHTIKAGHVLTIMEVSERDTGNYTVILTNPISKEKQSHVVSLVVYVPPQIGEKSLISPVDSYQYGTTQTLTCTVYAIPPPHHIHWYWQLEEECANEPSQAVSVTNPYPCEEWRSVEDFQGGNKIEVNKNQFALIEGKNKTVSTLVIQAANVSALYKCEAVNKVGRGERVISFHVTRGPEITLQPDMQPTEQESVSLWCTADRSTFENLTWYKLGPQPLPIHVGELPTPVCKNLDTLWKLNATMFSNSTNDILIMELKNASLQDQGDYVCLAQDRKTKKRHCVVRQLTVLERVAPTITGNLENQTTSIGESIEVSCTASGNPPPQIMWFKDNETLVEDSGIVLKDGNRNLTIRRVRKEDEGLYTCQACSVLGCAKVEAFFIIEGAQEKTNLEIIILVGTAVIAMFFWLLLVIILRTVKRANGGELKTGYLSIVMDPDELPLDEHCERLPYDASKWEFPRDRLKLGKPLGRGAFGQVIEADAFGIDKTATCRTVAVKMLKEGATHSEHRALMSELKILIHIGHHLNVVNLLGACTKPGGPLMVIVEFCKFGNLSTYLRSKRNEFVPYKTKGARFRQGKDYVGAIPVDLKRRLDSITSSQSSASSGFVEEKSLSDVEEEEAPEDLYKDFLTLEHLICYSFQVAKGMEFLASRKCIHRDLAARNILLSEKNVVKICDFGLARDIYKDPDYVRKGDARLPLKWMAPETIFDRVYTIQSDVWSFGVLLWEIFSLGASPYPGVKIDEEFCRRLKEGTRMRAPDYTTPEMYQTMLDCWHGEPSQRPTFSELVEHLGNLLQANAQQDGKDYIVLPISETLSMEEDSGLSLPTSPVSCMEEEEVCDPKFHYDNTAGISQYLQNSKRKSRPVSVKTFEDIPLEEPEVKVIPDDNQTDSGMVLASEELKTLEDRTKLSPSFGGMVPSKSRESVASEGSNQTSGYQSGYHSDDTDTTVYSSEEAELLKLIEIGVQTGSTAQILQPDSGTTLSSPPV

With `CC1=C(C(=O)OC(C)C)C(c2ccc(O)cc2)NC(=S)N1` (stereo not shown) [Compound 8, Isopropyl 4-(4-Hydroxyphenyl)-6-methyl-2-thioxo-1,2,3,4-tetrahydropyrimidine-5-carboxylate], the IC50 with A-549 came to 0.064 ± 0.006 µM; with MCF-7, 0.068 ± 0.006 µM; in the series with Panc-1 it was 0.067 ± 0.006 µM; in the series with HT-29, 0.068 ± 0.006 µM; in series [1], 0.067 µM.
As to `CC1=C(C(=O)OC(C)C)C(c2cccc(O)c2)NC(=S)N1` (stereo not shown) [Compound 7, Isopropyl 4-(3-Hydroxyphenyl)-6-methyl-2-thioxo-1,2,3,4-tetrahydropyrimidine-5-carboxylate], the IC50 stood at 0.07 ± 0.007 µM with A-549; 0.074 ± 0.007 µM in the series with MCF-7; 0.072 ± 0.007 µM in the series on Panc-1; 0.073 ± 0.007 µM with HT-29; 0.071 µM in series [1].
The matching figures for `COc1cc(C2NC(=O)NC(C)=C2C(=O)OC(C)C)cc(OC)c1OC` (stereo not shown) [Compound 11, Isopropyl 6-Methyl-2-oxo-4-(3,4,5-trimethoxyphenyl)-1,2,3,4-tetrahydropyrimidine-5-carboxylate]: 0.056 ± 0.005 µM, 0.058 ± 0.005 µM, 0.056 ± 0.005 µM, 0.059 ± 0.005 µM and 0.057 µM.
In the same order, the values of `COc1ccc(C2NC(=S)NC(C)=C2C(=O)OC(C)C)cc1OC` (stereo not shown) [Compound 5, Isopropyl 4-(3,4-Dimethoxyphenyl)-6-methyl-2-thioxo-1,2,3,4-tetrahydropyrimidine-5-carboxylate] are 0.067 ± 0.006 µM, 0.071 ± 0.006 µM, 0.068 ± 0.006 µM, 0.07 ± 0.006 µM and 0.068 µM.
On to `COc1ccc(C2NC(=O)NC(C)=C2C(=O)OC(C)C)cc1O` (stereo not shown) [Compound 14, Isopropyl 4-(3-Hydroxy-4-methoxyphenyl)-6-methyl-2-oxo-1,2,3,4-tetrahydropyrimidine-5-carboxylate], for which the IC50 turned out to be 0.04 ± 0.004 µM in the series with A-549; 0.044 ± 0.004 µM with MCF-7; 0.042 ± 0.004 µM in the series on Panc-1; 0.043 ± 0.004 µM in the series on HT-29; 0.041 µM in series [1]; 0.092 ± 0.005 µM against EGFR. Besides, the IC50 at VEGFR-2 was 0.0047 ± 4e-05 µM. Also, in the series with p53, the “p53 elevation compared to control untreated cells” value is given as 3.10 fold. Besides, the “BAX elevation compared to control untreated cells” value with BAX was 11.50 fold. The “caspase 3 elevation compared to control untreated cells” value in the series on caspase 3 turned out to be 7.40 fold. For the same compound, the “caspase 6 elevation compared to control untreated cells” value in the series on caspase 6 came out at 8.50 fold. The “CK 18 protein expression level compared to control untreated cells” value in the series on CK-18 is reported as 0.40 folds.
With `CC1=C(C(=O)OC(C)C)C(c2ccc(O)cc2)NC(=O)N1` (stereo not shown) [Compound 13, Isopropyl 4-(4-Hydroxyphenyl)-6-methyl-2-oxo-1,2,3,4-tetrahydropyrimidine-5-carboxylate], the IC50 turned out to be 0.062 ± 0.006 µM in the series on A-549; 0.064 ± 0.006 µM in the series on MCF-7; 0.061 ± 0.006 µM in the series with Panc-1; 0.064 ± 0.006 µM in the series on HT-29; 0.062 µM in [1].
Consider `CC1=C(C(=O)OC(C)C)C(c2cccc(O)c2)NC(=O)N1` (stereo not shown) [Compound 12, Isopropyl 4-(3-Hydroxyphenyl)-6-methyl-2-oxo-1,2,3,4-tetrahydropyrimidine-5-carboxylate], for which the “effect on nontumor cells MCF-10A” value in the series with MCF-10A cells is “no effect”. Also, the IC50 with A-549 turned out to be 0.036 ± 0.003 µM; with MCF-7, 0.038 ± 0.003 µM; with Panc-1 it was 0.036 ± 0.003 µM; in the series with HT-29 it was 0.038 ± 0.003 µM; in [1], 0.037 µM; on EGFR, 0.087 ± 0.005 µM. This compound also came in with an IC50 on VEGFR-2 of 0.0042 ± 4e-05 µM. Moreover, in the series on p53, the “p53 elevation compared to control untreated cells” value worked out at 4.75 fold. In addition, in the series with BAX, the “BAX elevation compared to control untreated cells” value amounted to 13.95 fold. In addition, the “caspase 3 elevation compared to control untreated cells” value with caspase 3 came to 8.20 fold. Further, in the series with caspase 6, the “caspase 6 elevation compared to control untreated cells” value was found to be 9.65 fold.
Turning to `COc1cc(C2NC(=O)NC(C)=C2C(=O)OC(C)C)ccc1OCc1ccccc1` (stereo not shown) [Compound 15, Isopropyl 4-[4-(Benzyloxy)-3-methoxyphenyl]-6-methyl-2-oxo-1,2,3,4-tetrahydropyrimidine-5-carboxylate], the “effect on nontumor cells MCF-10A” value in the series with MCF-10A cells is recorded as “no effect”. Further, the IC50 with A-549 was found to be 0.033 ± 0.003 µM; with MCF-7, 0.036 ± 0.003 µM; in the series on Panc-1, 0.034 ± 0.003 µM; with HT-29 it was 0.036 ± 0.003 µM; in series [1], 0.035 µM; on EGFR it was 0.084 ± 0.005 µM. The same compound came in with an IC50 at VEGFR-2 of 0.0035 ± 3e-05 µM. Besides, in the series with p53, the “p53 elevation compared to control untreated cells” value amounted to 5.90 fold. The “BAX elevation compared to control untreated cells” value in the series with BAX worked out at 14.50 fold. Moreover, the “caspase 3 elevation compared to control untreated cells” value in the series with caspase 3 was determined as 8.70 fold. In addition, the “caspase 6 elevation compared to control untreated cells” value in the series with caspase 6 was 9.80 fold. Further, the “CK 18 protein expression level compared to control untreated cells” value with CK-18 is on record as 0.60 folds.
Turning to `COc1cc(C2NC(=S)NC(C)=C2C(=O)OC(C)C)ccc1O` (stereo not shown) [Compound 4, Isopropyl 4-(4-Hydroxy-3-methoxyphenyl)-6-methyl-2-thioxo-1,2,3,4-tetrahydropyrimidine-5-carboxylate], the IC50 with A-549 was 0.047 ± 0.004 µM; in the series on MCF-7 it was 0.05 ± 0.005 µM; in the series on Panc-1, 0.048 ± 0.004 µM; with HT-29, 0.049 ± 0.004 µM; in series [1], 0.049 µM.
As to `COc1cc(C2NC(=O)NC(C)=C2C(=O)OC(C)C)ccc1O` (stereo not shown) [Compound 9, Isopropyl 4-(4-Hydroxy-3-methoxyphenyl)-6-methyl-2-oxo-1,2,3,4-tetrahydropyrimidine-5-carboxylate], the IC50 amounted to 0.074 ± 0.007 µM in the series with A-549; 0.079 ± 0.007 µM in the series with MCF-7; 0.075 ± 0.007 µM in the series on Panc-1; 0.077 ± 0.007 µM in the series with HT-29; 0.076 µM in series [1].
In the case of `COc1cc(C2NC(=S)NC(C)=C2C(=O)OC(C)C)cc(OC)c1OC` (stereo not shown) [Compound 6, Isopropyl 6-Methyl-2-thioxo-4-(3,4,5-trimethoxyphenyl)-1,2,3,4-tetrahydropyrimidine-5-carboxylate], the IC50 in the series with A-549 came out at 0.042 ± 0.004 µM; in the series with MCF-7, 0.046 ± 0.004 µM; in the series with Panc-1 it was 0.044 ± 0.004 µM; with HT-29 it was 0.047 ± 0.004 µM; in series [1] it was 0.045 µM; at EGFR, 0.098 ± 0.006 µM. Besides, the IC50 on VEGFR-2 was 0.0053 ± 5e-05 µM.
Regarding `C#Cc1cccc(Nc2ncnc3cc(OCCOC)c(OCCOC)cc23)c1` [erlotinib, reference compound], the IC50 in the series on A-549 came to 0.03 ± 0.003 µM; with MCF-7 it was 0.04 ± 0.003 µM; in the series on Panc-1, 0.03 ± 0.003 µM; with HT-29, 0.03 ± 0.003 µM.
On to `COc1ccc(C2NC(=O)NC(C)=C2C(=O)OC(C)C)cc1OC` (stereo not shown) [Compound 10, Isopropyl 4-(3,4-Dimethoxyphenyl)-6-methyl-2-oxo-1,2,3,4-tetrahydropyrimidine-5-carboxylate], for which the IC50 with A-549 amounted to 0.052 ± 0.005 µM; in the series on MCF-7, 0.055 ± 0.005 µM; in the series on Panc-1, 0.052 ± 0.005 µM; in the series on HT-29, 0.054 ± 0.005 µM; in series [1], 0.053 µM.
